Assay results published in paper PMC3448846 (European neuropsychopharmacology : the journal of the …, 2012).
Like-named read-outs stand apart in the source and are kept apart here.

Key:
α2β3γ2 GABAA receptors = α2β3γ2 GABAA receptors (Rattus norvegicus, UniProt P18508+P23576); experiment: Two electrode voltage clamp, modulation of EC3 GABA current in Xenopus oocytes; assay type: cell-based
[1] = test system: spatial learning and memory; experiment: Morris water maze; assay type: in vivo, male Wistar rats; details: for effect on Morris water-maze performance on its own: WYS8 0.2, 1 and 10 mg/kg i.p., β-CCt 5 mg/kg i.p.
In short: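 Male Wistar rats, 220–250 g, n=8/group, dosed i.p. in 85% water/14% propylene glycol/1% Tween 80 (sonicated) 20 min before each daily block for 5 acquisition days. Pool 200 cm wide with 23°C water; 15×10 cm platform 2 cm below the surface. Each block had 4 trials (max 120 s, 60 s interval, pseudorandom starts). Per-rat daily means were recorded. The probe trial measured target-region time and peripheral-ring distance.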

α1β3γ2 GABAA receptors = α1β3γ2 GABAA receptors (Rattus norvegicus, UniProt P18508+P62813); experiment: Two electrode voltage clamp, modulation of EC3 GABA current in Xenopus oocytes; assay type: cell-based
Chain of α1β3γ2 GABAA receptors (P62813 28-455): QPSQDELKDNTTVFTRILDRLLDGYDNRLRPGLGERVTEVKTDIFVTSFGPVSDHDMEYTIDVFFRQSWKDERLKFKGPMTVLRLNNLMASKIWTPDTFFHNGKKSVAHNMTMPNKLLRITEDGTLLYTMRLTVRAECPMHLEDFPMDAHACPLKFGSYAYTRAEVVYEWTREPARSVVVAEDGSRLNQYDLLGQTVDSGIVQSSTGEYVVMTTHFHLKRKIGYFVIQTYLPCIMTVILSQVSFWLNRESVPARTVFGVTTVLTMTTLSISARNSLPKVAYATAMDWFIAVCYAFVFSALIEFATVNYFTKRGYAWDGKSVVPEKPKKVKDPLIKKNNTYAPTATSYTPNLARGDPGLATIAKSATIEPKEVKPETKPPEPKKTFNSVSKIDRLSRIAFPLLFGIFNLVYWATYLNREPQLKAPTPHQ
Chain of α1β3γ2 GABAA receptors (P63079 26-473 partner): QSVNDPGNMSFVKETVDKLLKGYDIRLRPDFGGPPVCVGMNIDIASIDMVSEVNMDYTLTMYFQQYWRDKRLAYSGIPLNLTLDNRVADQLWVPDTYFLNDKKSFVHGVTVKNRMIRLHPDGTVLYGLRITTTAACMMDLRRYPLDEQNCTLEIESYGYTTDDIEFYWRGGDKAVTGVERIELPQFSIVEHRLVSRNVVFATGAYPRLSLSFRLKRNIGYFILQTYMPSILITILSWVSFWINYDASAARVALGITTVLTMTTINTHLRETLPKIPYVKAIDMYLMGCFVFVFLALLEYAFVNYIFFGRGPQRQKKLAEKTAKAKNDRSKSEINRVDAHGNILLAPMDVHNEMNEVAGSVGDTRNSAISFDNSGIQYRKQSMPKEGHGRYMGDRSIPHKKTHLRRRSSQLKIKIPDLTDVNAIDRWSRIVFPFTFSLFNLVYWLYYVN
Chain of α1β3γ2 GABAA receptors (P18508 39-466): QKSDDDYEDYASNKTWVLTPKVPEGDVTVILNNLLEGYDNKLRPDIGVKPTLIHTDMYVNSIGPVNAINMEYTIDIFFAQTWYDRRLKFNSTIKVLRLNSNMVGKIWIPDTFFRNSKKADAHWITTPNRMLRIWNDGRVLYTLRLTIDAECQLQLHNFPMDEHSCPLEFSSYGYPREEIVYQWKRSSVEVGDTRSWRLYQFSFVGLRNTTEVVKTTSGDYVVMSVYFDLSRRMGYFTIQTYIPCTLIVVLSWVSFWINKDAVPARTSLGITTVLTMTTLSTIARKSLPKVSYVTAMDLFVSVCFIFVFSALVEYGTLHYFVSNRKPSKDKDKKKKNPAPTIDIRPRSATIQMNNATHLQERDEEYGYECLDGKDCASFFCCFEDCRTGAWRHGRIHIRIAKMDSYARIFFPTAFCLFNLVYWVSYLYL

α3β3γ2 GABAA receptors = α3β3γ2 GABAA receptors (Rattus norvegicus, UniProt P18508+P20236); experiment: as above; assay type: cell-based
Chain of α3β3γ2 GABAA receptors (P20236 29-493): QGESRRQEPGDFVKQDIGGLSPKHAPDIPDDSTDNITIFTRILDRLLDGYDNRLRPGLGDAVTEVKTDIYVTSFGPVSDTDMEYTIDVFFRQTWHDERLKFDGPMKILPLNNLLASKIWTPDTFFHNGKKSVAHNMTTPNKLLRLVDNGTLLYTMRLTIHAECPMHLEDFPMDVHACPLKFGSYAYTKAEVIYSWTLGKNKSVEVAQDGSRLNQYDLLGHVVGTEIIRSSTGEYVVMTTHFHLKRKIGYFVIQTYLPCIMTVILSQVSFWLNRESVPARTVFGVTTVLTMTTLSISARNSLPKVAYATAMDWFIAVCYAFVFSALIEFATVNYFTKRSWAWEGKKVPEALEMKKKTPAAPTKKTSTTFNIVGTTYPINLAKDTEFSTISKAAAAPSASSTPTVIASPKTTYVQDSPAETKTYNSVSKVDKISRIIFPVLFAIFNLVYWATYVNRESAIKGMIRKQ
Chain of α3β3γ2 GABAA receptors (P63079 26-473 partner): as the sequence (P63079 26-473 partner) above
Chain of α3β3γ2 GABAA receptors (P18508 39-466): as the sequence (P18508 39-466) above

α5β3γ2 GABAA receptors = α5β3γ2 GABAA receptors (Rattus norvegicus, UniProt P18508+P19969); experiment: as above; assay type: cell-based; details: for % of control current: EC3 GABA, α5β3γ2
Chain of α5β3γ2 GABAA receptors (P19969 32-464 limits assumed): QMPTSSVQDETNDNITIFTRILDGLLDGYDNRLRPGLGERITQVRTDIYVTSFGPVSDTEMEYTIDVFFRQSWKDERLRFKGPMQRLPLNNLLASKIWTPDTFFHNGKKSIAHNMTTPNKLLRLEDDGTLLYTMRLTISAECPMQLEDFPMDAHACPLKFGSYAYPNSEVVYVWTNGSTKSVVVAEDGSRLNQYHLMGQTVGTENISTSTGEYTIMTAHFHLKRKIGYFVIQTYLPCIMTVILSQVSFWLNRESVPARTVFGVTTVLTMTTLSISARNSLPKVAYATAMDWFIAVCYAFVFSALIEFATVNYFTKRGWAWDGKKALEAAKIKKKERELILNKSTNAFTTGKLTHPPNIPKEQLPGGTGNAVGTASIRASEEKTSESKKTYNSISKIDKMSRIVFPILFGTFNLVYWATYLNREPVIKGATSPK
Chain of α5β3γ2 GABAA receptors (P63079 26-473 partner): as the sequence (P63079 26-473 partner) above
Chain of α5β3γ2 GABAA receptors (P18508 39-466): as the sequence (P18508 39-466) above

α1β3γ2 GABAA/BZ site = details: recombinant human receptors; ref Yin et al., 2010; cited from earlier work
α2β3γ2 GABAA/BZ site = details: α2 GABAA receptors; ref Yin et al., 2010; cited from earlier work
α3β3γ2 GABAA/BZ site = details: α3 GABAA receptors; ref Yin et al., 2010; cited from earlier work
[2] = Quantification in rat brain tissue; assay type: in vivo, Wistar rats; details: Wistar, intraperitoneal, 10 mg/kg, total brain concentration, highest behaviorally tested dose
α5β3γ2 GABAA/BZ site = details: α5 GABAA receptors; ref Yin et al., 2010; cited from earlier work
[3] = test system: spatial learning and memory; details: ref Savić et al, 2009, cited from earlier work
α1 GABAA receptors = details: after 7 days of treatment, ref Wu et al., 1995, cited from earlier work
[4] = WYS8 0.2 and 10 mg/kg + DZP 2 mg/kg i.p.

Chain of α2β3γ2 GABAA receptors (P23576 29-451): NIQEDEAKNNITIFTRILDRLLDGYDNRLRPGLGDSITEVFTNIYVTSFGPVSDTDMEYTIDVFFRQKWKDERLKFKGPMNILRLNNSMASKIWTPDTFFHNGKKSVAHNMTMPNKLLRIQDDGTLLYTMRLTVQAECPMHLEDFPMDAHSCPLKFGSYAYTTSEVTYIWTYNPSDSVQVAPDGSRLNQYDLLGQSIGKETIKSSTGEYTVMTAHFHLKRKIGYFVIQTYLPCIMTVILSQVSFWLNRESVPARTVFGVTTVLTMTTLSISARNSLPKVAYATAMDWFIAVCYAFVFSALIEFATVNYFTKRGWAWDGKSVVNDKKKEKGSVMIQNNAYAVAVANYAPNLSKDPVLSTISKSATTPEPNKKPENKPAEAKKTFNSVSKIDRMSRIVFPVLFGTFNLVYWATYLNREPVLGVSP
Chain of α2β3γ2 GABAA receptors (P63079 26-473 partner): as the sequence (P63079 26-473 partner) above
Chain of α2β3γ2 GABAA receptors (P18508 39-466): as the sequence (P18508 39-466) above

Structure (SMILES): CN1C(=O)CN=C(c2ccccc2)c2cc(Cl)ccc21 [DZP, diazepam, reference compound]
- remaining activity at 0.01 µM (α2β3γ2 GABAA receptors; read-out: % of control current): 193 ± 5%
- total distance travelled during acquisition ([1]; 2 mg/kg i.p., vs solvent-treated controls): significantly longer distances than solvent-treated controls during all five days
- remaining activity at 0.01 µM (α1β3γ2 GABAA receptors; read-out: % of control current): 136 ± 3%
- remaining activity at 0.01 µM (α3β3γ2 GABAA receptors; read-out: % of control current): 167 ± 8%
- remaining activity at 0.01 µM (α5β3γ2 GABAA receptors; read-out: % of control current): 160 ± 2%

Structure (SMILES): C#Cc1cccc2c1[nH]c1cnc(C(=O)OC(C)(C)C)cc12 [WYS8, 8-ethynyl-β-carboline-3-carboxylate-t-butyl ester]
- binding affinity at α1 GABAA receptors (α1β3γ2 GABAA/BZ site): sub-nanomolar
- % of control current (α2β3γ2 GABAA receptors; 10 nM compound, EC3 GABA, α2β3γ2): no significant stimulation
- remaining activity at 0.1 µM (α2β3γ2 GABAA receptors; read-out: % of control current): 109 ± 2%
- Ki (α2β3γ2 GABAA/BZ site): 111 nM
- Ki (α3β3γ2 GABAA/BZ site): 102 nM
- effect of addition to DZP on DZP's actions in the water maze ([1]; WYS8 0.2, 1 and 10 mg/kg + DZP 2 mg/kg i.p.): did not generally affect the BZ’s actions
- activity in the water maze when combined with β-CCt ([1]; WYS8 0.2, 1 and 10 mg/kg + β-CCt 5 mg/kg i.p.): devoid of any activity
- effect on Morris water-maze performance on its own [1]: no substantial effect
- latency on the fourth day, combination with DZP vs DZP alone [1, 4]: significantly longer latencies than those treated with DZP alone
- total distance on the fourth day, combination with DZP vs DZP alone [1, 4]: significantly longer distances than those treated with DZP alone
- potentiation (α1β3γ2 GABAA receptors; at 100 nM, α1-subtype): 40%
- remaining activity at 0.01 µM (α1β3γ2 GABAA receptors; read-out: % of control current): 124 ± 3%
- remaining activity at 0.1 µM (α1β3γ2 GABAA receptors; read-out: % of control current): 141 ± 5%
- concentration at 20 min [2]: < 100 nM
- % of control current (α3β3γ2 GABAA receptors; 10 nM compound, EC3 GABA, α3β3γ2): no significant stimulation
- remaining activity at 0.1 µM (α3β3γ2 GABAA receptors; read-out: % of control current): 126 ± 7%
- Ki (α5β3γ2 GABAA/BZ site): 208 nM
- % of control current (α5β3γ2 GABAA receptors; 10 nM compound): no significant stimulation
- % of control current (α5β3γ2 GABAA receptors; 100 nM compound): non-significant changes
- modulation of EC3 GABA response (α5β3γ2 GABAA receptors; 1 μM compound, α5 GABAA receptors): significant, though relatively small negative modulation

Structure (SMILES): CC(C)(C)OC(=O)c1cc2c(cn1)[nH]c1ccccc12 [β-CCt, t-butyl-β-carboline-3-carboxylate, reference compound]
- binding affinity at α1 GABAA receptors (α1β3γ2 GABAA/BZ site): sub-nanomolar
- effect on Morris water-maze performance on its own [1]: no substantial effect
- effect on spatial learning deficits induced by DZP in the water maze ([3]; acquisition): almost completely abolished
- effect on spatial memory deficits induced by DZP, probe trial [3]: at least partially prevented

Structure (SMILES): CCN(CC)CCN1C(=O)CN=C(c2ccccc2F)c2cc(Cl)ccc21 [flurazepam]
- decrease of binding of radiolabelled zolpidem (α1 GABAA receptors; cerebellum): 23%
- decrease of binding of radiolabelled zolpidem (α1 GABAA receptors; hippocampus): 14%
